Measured values taken from ChEMBL document CHEMBL1123839, “5-Acyl-3-substituted-benzofuran-2(3H)-ones as potential antiinflammatory agents” (1987).

What was measured:
Type in all cases: functional
Cavia porcellus [1] = species: Cavia porcellus; assay: Tested for effect on the production of cyclooxygenase (COX) metabolite, PGE-2 (prostaglandin E2) of arachidonic acid in guinea pig peritoneal polymorphonuclear neutrophils at 30 uM concentration
Method in brief: (§1)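 Guinea pig peritoneal PMNs were incubated with [14C]arachidonic acid and stimulated with calcium ionophore A23187. Compounds were tested at 30 μM in 0.1 N NaOH–Krebs Ringer bicarbonate buffer. Radiolabeled cyclooxygenase and lipoxygenase products were identified by HPLC and GC-MS, separated by TLC and quantified by automatic scanning.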

Rattus norvegicus [2] = species: Rattus norvegicus; assay: Antiinflammatory activity was assessed improvement of adjuvant induced arthritis in rats, determined by joint mobility of the paw; design: concentration or dose not given beside the values
Method in brief: (§2)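 Adjuvant arthritis was induced in female Sprague–Dawley rats (150–170 g, groups of six) by right-hind-paw plantar injection of killed tubercle bacillus in paraffin. Treatment was 33 mg/kg orally, daily for 14 days, starting the day before adjuvant. Joint involvement was scored as the angle through which the hind paws moved easily, given as percent change versus nontreated controls.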

Cavia porcellus [3] = species: Cavia porcellus; assay: Tested for effect on the production of Lipoxygenase (LO) metabolite, 5-HETE in guinea pig peritoneal polymorphonuclear neutrophils at 30 uM concentration; method in brief: as §1
Cavia porcellus [4] = species: Cavia porcellus; assay: Tested for effect on the production of cyclooxygenase (COX) metabolite, PGF2-alpha (prostaglandin F2-alpha) of arachidonic acid in guinea pig peritoneal polymorphonuclear neutrophils at 30 uM concentration; method in brief: as §1
Rattus norvegicus [5] = assay: Ability to improve the adjuvant induced arthritis in right secondary lesion in rats at oral doses, 33 mg/kg
Method in brief: (§3)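 Female Sprague–Dawley rats (150–170 g), six per group. Arthritis induced by subcutaneous plantar injection of 0.125 mg killed tubercle bacillus in liquid paraffin into the right hind paw. Dosing was 33 mg/kg orally, daily for 14 days, starting the day before adjuvant. Paw volumes were measured by mercury plethysmography every 2–3 days over 18 days. Primary lesion: right paw, days 0–8. Secondary lesions: right and left (uninjected) paws, days 9–18. Areas under the time-course curves were compared with controls by ANOVA.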

Cavia porcellus [6] = species: Cavia porcellus; assay: Tested for effect on the production of Lipoxygenase (LO) metabolite, 5,12-diHETE in guinea pig peritoneal polymorphonuclear neutrophils at 30 uM concentration; method in brief: as §1
Rattus norvegicus [7] = assay: Antiinflammatory activity was assessed by the ability to improve the adjuvant induced arthritis in left secondary lesion in rats at oral doses, 33 mg/kg (volume change in the injected paw measured from day 9 to day 18)
Rattus norvegicus [8] = assay: Antiinflammatory activity was assessed by the ability to improve the adjuvant induced arthritis in right primary lesion in rats at oral doses, 33 mg/kg (volume change in the injected paw measured from day 0 to day 8); method in brief: as §3
Cavia porcellus [9] = species: Cavia porcellus; assay: Tested for effect on the production of cyclooxygenase (COX) metabolite, TXB2 of arachidonic acid in guinea pig peritoneal polymorphonuclear neutrophils at 30 uM concentration; method in brief: as §1
Rattus norvegicus [10] = assay: Antiinflammatory activity was assessed by the ability to improve the adjuvant induced arthritis in left secondary lesion in rats at oral doses, 33 mg/kg (volume change in the uninjected paw measured from day 9 to day 18); method in brief: as §3
Rattus norvegicus [11] = assay: Antiinflammatory activity was assessed by the ability to improve the adjuvant induced arthritis rats was determined by joint mobility of the paw at oral doses, 33 mg/kg; method in brief: as §2
Cavia porcellus [12] = species: Cavia porcellus; assay: Tested for effect on the production of Lipoxygenase (LO) metabolite, 5,12-diHETE in guinea pig peritoneal polymorphonuclear neutrophils at 30 uM concentration; ND = no data; method in brief: as §1
Cavia porcellus [13] = species: Cavia porcellus; assay: Tested for effect on the production of Lipoxygenase (LOX) metabolite, 5-HETE in guinea pig peritoneal polymorphonuclear neutrophils at 30 uM concentration; method in brief: as §1
Rattus norvegicus [14] = species: Rattus norvegicus; assay: Antiinflammatory activity was assessed by the ability to improve the adjuvant induced arthritis in right primary lesion in rats(volume change in the injected paw measured from day 0 to day 8); method in brief: as §3
Rattus norvegicus [15] = species: Rattus norvegicus; assay: Antiinflammatory activity was assessed by the ability to improve the adjuvant induced arthritis in right secondary lesion in rats (volume change in the injected paw measured from day 9 to day 18); method in brief: as §3
Rattus norvegicus [16] = species: Rattus norvegicus; assay: Antiinflammatory activity was assessed by the ability to improve the adjuvant induced arthritis in left secondary lesion in rats (volume change in the […] to day 18)

Compound | Reduction (Cavia porcellus [1]) [%] | Reduction (Rattus norvegicus [2]) [%] | Reduction (Cavia porcellus [3]) [%] | Reduction (Cavia porcellus [4]) [%] | Reduction (Rattus norvegicus [5]) [%] | Reduction (Cavia porcellus [6]) [%] | Reduction (Rattus norvegicus [7]) [%] | Reduction (Rattus norvegicus [8]) [%] | Reduction (Cavia porcellus [9]) [%] | Reduction (Rattus norvegicus [10]) [%] | Reduction (Rattus norvegicus [11]) [%] | Reduction (Cavia porcellus [12]) [%] | Reduction (Cavia porcellus [13]) [%] | Reduction (Rattus norvegicus [14]) [%] | Reduction (Rattus norvegicus [15]) [%] | Reduction (Rattus norvegicus [16]) [%]
CC(C(=O)O)c1cc(C(=O)c2ccccc2)ccc1O (stereo not drawn) | 77 | 38 | -27 | 52 | 37 | -55 | 61 | 30 | 75 |  |  |  |  |  |  | 
O=C(O)Cc1cc(C(=O)c2cccs2)ccc1O | 74 | 1 | -72 | 74 | 20 | -62 |  | 11 | 89 | 10 |  |  |  |  |  | 
O=C1Oc2ccc(C(=O)c3cccs3)cc2/C1=C/c1ccc(C(F)(F)F)cc1 | 79 | 4 | 67 | 67 | 19 | 68 | 15 | 3 | 95 |  |  |  |  |  |  | 
C=CCc1cc(C(=O)c2cccs2)cc2c1OC(=O)C2C (stereo not drawn) | 88 | 5 | 14 | 77 | 6 | -24 | 17 | 1 | 93 |  |  |  |  |  |  | 
CCCCC(C(=O)O)c1cc(C(=O)c2cccs2)ccc1O (stereo not drawn) | 44 | 14 | 60 | 51 | 29 | 60 | 53 | 5 | 64 |  |  |  |  |  |  | 
CC1C(=O)Oc2ccc(C(=O)c3ccc(F)cc3)cc21 (stereo not drawn) | 46 | -1 | 6 | 47 | 10 | -25 | 31 | 5 | 76 |  |  |  |  |  |  | 
CCC(CC)(C(=O)O)c1cc(C(=O)c2cccs2)ccc1O | 54 | 38 | -21 | 50 | 22 | -18 | 45 | 6 | 90 |  |  |  |  |  |  | 
CCCCC1C(=O)Oc2ccc(C(=O)c3cccs3)cc21 (stereo not drawn) | 68 | -1 | 73 | 62 | -22 | 61 | -55 | 4 | 89 |  |  |  |  |  |  | 
CCC1(CC)C(=O)Oc2ccc(C(=O)c3cccs3)cc21 | 62 | 23 | 2 | 48 | 17 | -7 | 41 | 18 | 90 |  |  |  |  |  |  | 
CC1(C)C(=O)Oc2ccc(C(=O)c3cccs3)cc21 | 81 | 44 | 52 | -37 | 36 | 49 | 50 | 28 | 81 |  |  |  |  |  |  | 
O=C1Oc2ccc(C(=O)c3cccs3)cc2/C1=C/c1ccccc1 | 81 |  | -18 | 60 | 48 | -10 | 76 | 21 | 92 |  | 46 |  |  |  |  | 
C=CCOc1ccc(C(=O)c2cccs2)cc1C(C)C(=O)O (stereo not drawn) | 6 | -14 | -25 | 11 | -8 |  | 3 | 18 | 62 |  |  | -21 |  |  |  | 
CC(C(=O)O)c1cc(C(=O)c2ccco2)ccc1O (stereo not drawn) | 87 | 7 | -14 | 61 | -5 | -17 | 13 | -31 | 87 |  |  |  |  |  |  | 
O=C(c1ccc2c(c1)C(C(=O)Nc1ccccc1)C(=O)O2)c1cccs1 (stereo not drawn) | 93 | 1 | 94 | 86 | 6 | 85 | 25 | 8 | 93 |  |  |  |  |  |  | 
CCC1C(=O)Oc2ccc(C(=O)c3cccs3)cc21 (stereo not drawn) | 79 | 52 | 20 | 62 | 51 | 9 | 81 | 13 | 90 |  |  |  |  |  |  | 
CC1C(=O)Oc2ccc(C(=O)c3cccs3)cc21 (stereo not drawn) | 61 | 31 | 37 | 15 | 40 | 39 | 48 | 31 | 67 |  |  |  |  |  |  | 
NC1=NN(c2cccc(C(F)(F)F)c2)CC1 [BW-755C] | 79 |  |  | 82 |  | 40 |  |  | 90 |  |  |  | 45 |  |  | 
COc1ccc2c(c1)c(CC(=O)O)c(C)n2C(=O)c1ccc(Cl)cc1 [INDOMETHACIN] | 84 | 91 | -12 | 70 |  | -81 |  |  | 91 |  |  |  |  | 37 | 56 | 77
